The MIC is the lowest concentration that inhibits growth of the organism.

Assay type in all cases: functional
One experiment concerns Pseudomonas aeruginosa. Nature of the experiment: Antibacterial activity against multidrug-resistant Pseudomonas aeruginosa B 63230 assessed as growth inhibition by broth microdilution method. The method in brief: (§1)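 MIC by broth microdilution following CLSI guidelines. Inoculum made by direct colony suspension, giving 5 × 10^5 CFU/mL after the last dilution step. Compounds dosed from 10 mg/mL DMSO stocks up to 64 μg/mL top concentration, where final DMSO was 0.64%. Growth read as OD600 in a microtiter plate reader.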
In general terms: In broth dilution the organism is exposed to a series of concentrations in liquid medium.

For a further experiment, the system named is Escherichia coli. In words: Antibacterial activity against Escherichia coli ATCC 25922 assessed as growth inhibition by broth microdilution method. The gist of the method:
(§2)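 MIC by broth microdilution following CLSI guidelines; inoculum made by direct colony suspension, 5 × 10^5 CFU/mL after the final dilution. Compounds were added from a 10 mg/mL DMSO stock, tested up to 64 μg/mL, giving 0.64% final DMSO at the top concentration. Growth was read as OD600 in a microtiter plate reader.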

Another experiment has as its system Enterococcus faecalis. In words: Antibacterial activity against multidrug and vancomycin-resistant Enterococcus faecalis UW 2689 assessed as growth inhibition by broth microdilution method. The method in brief: as §1
Another experiment concerns Streptococcus pneumoniae. In words: Antibacterial activity against Streptococcus pneumoniae ATCC 49619 assessed as growth inhibition by broth microdilution method. The method in brief: as §2
Experiment [1] relates to Staphylococcus aureus. Nature of the experiment: Antibacterial activity against multidrug and methicillin-resistant Staphylococcus aureus 25697 assessed as growth inhibition by broth microdilution method. The method in brief: as §1
The test system of experiment [2] is Staphylococcus aureus. In words: Antibacterial activity against Staphylococcus aureus ATCC 29213 assessed as growth inhibition by broth microdilution method. The gist of the method: as §2
Another experiment relates to Bacillus subtilis. In words: Antibacterial activity against Bacillus subtilis 168 trpC2 assessed as growth inhibition by broth microdilution method. The conditions noted are these: subsp. subtilis str. 168. The method in brief:
as §2

As to `CN(C)[C@@H]1C(O)=C(C(N)=O)C(=O)[C@@]2(O)C(O)=C3C(=O)c4c(O)cccc4[C@@](C)(O)[C@H]3C[C@@H]12` [TETRACYCLINE], the MIC in the experiment with Pseudomonas aeruginosa worked out at 32 µg/mL; in the experiment with Escherichia coli it was 0.5 µg/mL; in the experiment with Enterococcus faecalis it was 64 µg/mL; in the experiment on Streptococcus pneumoniae, 0.0625 µg/mL; with Staphylococcus aureus [1], 32 µg/mL; in the experiment on Staphylococcus aureus [2], 0.25 µg/mL. For the same molecule, in the experiment with Bacillus subtilis, the MIC is 4 µg/mL.
As to `CC(=O)C[C@@H](O)Cc1cc2cc(O)cc(O)c2c(=O)o1`, the MIC in the experiment on Pseudomonas aeruginosa, in the experiment on Escherichia coli, with Enterococcus faecalis, with Streptococcus pneumoniae, in the experiment with Staphylococcus aureus [1] and with Staphylococcus aureus [2] was above 64 µg/mL throughout. In the experiment with Bacillus subtilis, the MIC was above 64 µg/mL.
In the case of `CC(C)[C@H]1C(=O)O[C@H](C(C)C)C(=O)N(C)[C@@H](C(C)C)C(=O)O[C@H](C(C)C)C(=O)N(C)[C@@H](C(C)C)C(=O)O[C@H](C(C)C)C(=O)N1C` [ENNIATIN B], the MIC with Pseudomonas aeruginosa is above 64 µg/mL; in the experiment on Escherichia coli, above 64 µg/mL; in the experiment with Enterococcus faecalis, above 64 µg/mL; with Streptococcus pneumoniae, 16 µg/mL; in the experiment with Staphylococcus aureus [1], above 64 µg/mL; in the experiment with Staphylococcus aureus [2] it was above 64 µg/mL. Moreover, the minimum inhibitory concentration (MIC) in the experiment with Bacillus subtilis was above 64 µg/mL.
`C[C@@H](O)C[C@@H](O)Cc1cc2cc(O)cc(O)c2c(=O)o1`: the minimal inhibitory concentration (MIC) in the experiment with Pseudomonas aeruginosa, with Escherichia coli, with Enterococcus faecalis, in the experiment with Streptococcus pneumoniae, in the experiment on Staphylococcus aureus [1] and in the experiment on Staphylococcus aureus [2] was above 64 µg/mL each time. The MIC in the experiment with Bacillus subtilis is above 64 µg/mL.
As to `CC[C@H](C)[C@H]1C(=O)O[C@H](C(C)C)C(=O)N(C)[C@@H](C(C)C)C(=O)O[C@H](C(C)C)C(=O)N(C)[C@@H](C(C)C)C(=O)O[C@H](C(C)C)C(=O)N1C` [ENNIATIN B1], the MIC is above 64 µg/mL in the experiment with Pseudomonas aeruginosa; above 64 µg/mL in the experiment with Escherichia coli; 8 µg/mL in the experiment on Enterococcus faecalis; 4 µg/mL in the experiment with Streptococcus pneumoniae; 8 µg/mL in the experiment with Staphylococcus aureus [1]; 8 µg/mL with Staphylococcus aureus [2]. Also, the MIC in the experiment on Bacillus subtilis turned out to be 16 µg/mL.
Regarding `O=C(O)CNc1ccccc1C(=O)O`, the MIC with Pseudomonas aeruginosa, in the experiment with Escherichia coli, in the experiment on Enterococcus faecalis, in the experiment on Streptococcus pneumoniae, with Staphylococcus aureus [1] and in the experiment on Staphylococcus aureus [2] was above 64 µg/mL in each case. The MIC with Bacillus subtilis was above 64 µg/mL.
Consider `CN[C@H](CC(C)C)C(=O)N[C@H]1C(=O)N[C@@H](CC(N)=O)C(=O)N[C@H]2C(=O)N[C@H]3C(=O)N[C@H](C(=O)N[C@H](C(=O)O)c4cc(O)cc(O)c4-c4cc3ccc4O)[C@H](O)c3ccc(c(Cl)c3)Oc3cc2cc(c3O[C@@H]2O[C@H](CO)[C@@H](O)[C@H](O)[C@H]2O[C@H]2C[C@](C)(N)[C@H](O)[C@H](C)O2)Oc2ccc(cc2Cl)[C@H]1O` [VANCOMYCIN], for which the MIC was above 64 µg/mL in the experiment with Pseudomonas aeruginosa, above 64 µg/mL in the experiment with Escherichia coli, 0.125 µg/mL in the experiment on Streptococcus pneumoniae and 0.125 µg/mL in the experiment on Bacillus subtilis.
Consider `Cc1cc(=O)cc(Cc2cc(O)cc(O)c2)o1`, for which the MIC with Pseudomonas aeruginosa, in the experiment on Escherichia coli, in the experiment with Enterococcus faecalis, with Streptococcus pneumoniae, in the experiment on Staphylococcus aureus [1] and with Staphylococcus aureus [2] was above 64 µg/mL in each case. In addition, the MIC in the experiment on Bacillus subtilis is above 64 µg/mL.
On to `C=C1NC(=O)C(C)C(CCC(C)C(=O)/C=C/C(C)=C/CCC(C)CCCCCC)OC(=O)C(CCC(N)=O)NC(=O)C(C)CNC1=O` (stereo not drawn), for which the MIC with Pseudomonas aeruginosa, in the experiment on Escherichia coli, in the experiment with Enterococcus faecalis, with Streptococcus pneumoniae, in the experiment with Staphylococcus aureus [1] and in the experiment with Staphylococcus aureus [2] was above 64 µg/mL in each case. The MIC in the experiment with Bacillus subtilis was above 64 µg/mL.
Turning to `COC(=O)c1oc(=O)c2c(O)c3c(=O)cc(C)oc3cc2c1O`, the minimal inhibitory concentration (MIC) in the experiment on Pseudomonas aeruginosa was above 64 µg/mL; with Escherichia coli, above 64 µg/mL; with Enterococcus faecalis, 8 µg/mL; in the experiment with Streptococcus pneumoniae, 4 µg/mL; with Staphylococcus aureus [1] it was 2 µg/mL; in the experiment on Staphylococcus aureus [2], 2 µg/mL. The MIC in the experiment on Bacillus subtilis worked out at 8 µg/mL.
Regarding `O=C(O)c1cn(C2CC2)c2cc(N3CCNCC3)c(F)cc2c1=O` [CIPROFLOXACIN], the minimal inhibitory concentration (MIC) in the experiment with Pseudomonas aeruginosa is 16 µg/mL; in the experiment on Enterococcus faecalis, 16 µg/mL; in the experiment with Streptococcus pneumoniae, 0.25 µg/mL; in the experiment with Staphylococcus aureus [1], 8 µg/mL; in the experiment on Staphylococcus aureus [2], 0.0625 µg/mL; in the experiment with Bacillus subtilis it was 0.16 µg/mL.

For the origin of these results see ChEMBL document CHEMBL3085737, “Inducing secondary metabolite production by the endophytic fungus Fusarium tricinctum through coculture with Bacillus subtilis” (2013).
